According to ChEMBL document CHEMBL4177755, “Combating Drug-Resistant Fungi with Novel Imperfectly Amphipathic Palindromic Peptides” (J Med Chem, 2018):

Columns and labels:
[1] = Cytotoxicity against HEK293T cells assessed as cell viability at 2 to 64 uM after 24 hrs by MTT assay relative to control; assay type: cell-based, HEK-293T; conditions: human, read-out: Activity
Procedure, shortened: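 MTT viability assay. RAW264.7 or HEK293T cells at (1.0−2.0) × 10^5 per well were exposed to a peptide concentration series for 24 h at 37 °C in 5% CO2. MTT was then added at 0.5 mg/mL final for 4 h; formazan was dissolved in DMSO and read at 570 nm. Results average three independent trials.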

Escherichia coli [2] = test: Antibacterial activity against Escherichia coli ATCC 25922 after 24 hrs; assay type: functional; conditions: ATCC 25922, 24 h
Procedure, shortened: (§1)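 Broth microdilution. Mid-log bacteria in MHB at a final (0.5−1) × 10^5 CFU/mL were mixed with equal volumes of peptide serially diluted in 0.2% BSA. Plates were incubated 24 h at 37 °C and read at A492. MIC is the lowest concentration inhibiting 95% of growth. Each test was repeated at least 3 times.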

Escherichia coli [3] = test: Antibacterial activity against Escherichia coli 1005 after 24 hrs; assay type: functional; conditions: Escherichia coli, 1005, 24 h; procedure, shortened: as §1
Staphylococcus aureus [4] = test: Antibacterial activity against Staphylococcus aureus ATCC 29213 after 24 hrs; assay type: functional; conditions: ATCC 29213, 24 h
Procedure, shortened: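 Modified NCCLS broth microdilution. Mid-log bacteria at (0.5−1) × 10^5 CFU/mL in MHB were mixed 1:1 with peptide serially diluted in 0.2% BSA and incubated 24 h at 37 °C. Absorbance was read at 492 nm; MIC is the lowest concentration inhibiting 95% of growth. At least 3 repeats.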

Salmonella typhimurium = test: Bactericidal activity against Salmonella typhimurium ATCC 14028; assay type: functional, Salmonella enterica subsp. enterica serovar Typhimurium; conditions: Salmonella enterica, read-out: MBC99.9
Procedure, shortened: (§2)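 Wells from the 24 h, 37 °C MHB microdilution plates (bacteria at a final (0.5−1) × 10^5 CFU/mL; peptide diluted in 0.2% BSA) were plated on agar and incubated overnight. MBC is the lowest concentration killing >99.9% of cells. Each test was reproduced at least 3 times.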

[5] = Bactericidal activity against Salmonella pullorum ATCC 7913; assay type: functional, Salmonella enterica subsp. enterica serovar Pullorum; conditions: Salmonella enterica, read-out: MBC99.9; procedure, shortened: as §2
Staphylococcus aureus [6] = test: Bactericidal activity against Staphylococcus aureus ATCC 29213; assay type: functional; conditions: read-out: MBC99.9; procedure, shortened: as §2
Candida albicans [7] = test: Antifungal activity against Candida albicans isolated from alveolar fluid after 48 hrs by broth microdilution method; assay type: functional
Procedure, shortened: (§3)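 Modified CLSI M27-A2 broth microdilution. Yeast at (0.5−1) × 10^3 CFU/mL in MOPS-buffered RPMI 1640 was mixed 1:1 with peptide serially diluted in 0.2% BSA and incubated 48 h at 28 °C. Absorbance was read at 492 nm; MIC is the lowest concentration inhibiting 95% of growth. Triplicate, three biological replicates.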

Candida albicans [8] = test: Antifungal activity against fluconazole-resistant Candida albicans 56452 after 48 hrs by broth microdilution method; assay type: functional; conditions: Candida albicans, 56452, 48 h; procedure, shortened: as §3
Candida albicans [9] = test: Antifungal activity against Candida albicans 14936 after 48 hrs by broth microdilution method; assay type: functional; conditions: Candida albicans, 14936, 48 h; procedure, shortened: as §3
Candida tropicalis [10] = test: Antifungal activity against Candida tropicalis cgmcc 2.1975 after 48 hrs by broth microdilution method; assay type: functional; conditions: cgmcc 2.1975, 48 h
Procedure, shortened: (§4)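 Modified CLSI M27-A2 broth microdilution. Yeast were suspended in MOPS-buffered RPMI 1640 at a final (0.5−1) × 10^3 CFU/mL and mixed 1:1 with peptide serially diluted in 0.2% BSA. Plates were incubated 48 h at 28 °C and read at A492. MIC is the lowest concentration giving 95% inhibition. Run in triplicate with three biological replicates.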

Pichia kudriavzevii = test: Antifungal activity against Candida krusei cgmcc 2.1857 after 48 hrs by broth microdilution method; assay type: functional; conditions: cgmcc 2.1857, 48 h; procedure, shortened: as §4
Candida parapsilosis [11] = test: Antifungal activity against Candida parapsilosis cgmcc 2.3989 after 48 hrs by broth microdilution method; assay type: functional; conditions: Lodderomyces parapsilosis, cgmcc 2.3989, 48 h; procedure, shortened: as §4
Candida albicans [12] = test: Fungicidal activity against Candida albicans SP3931 after 96 hrs; assay type: functional; conditions: SP3931, 96 h, read-out: MFC99.9
Procedure, shortened: (§5)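 After the 48 h, 28 °C broth microdilution in MOPS-buffered RPMI 1640 (inoculum (0.5−1) × 10^3 CFU/mL), 50 μL from each well was plated on YM agar for a further 48 h at 28 °C. MFC is the lowest concentration killing at least 99.9% of cells. Triplicate, three biological replicates.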

Candida albicans [13] = test: Fungicidal activity against Candida albicans SP3903 after 96 hrs; assay type: functional; conditions: SP3903, 96 h, read-out: MFC99.9; procedure, shortened: as §5
Candida albicans [14] = test: Fungicidal activity against Candida albicans SP3902 after 96 hrs; assay type: functional; conditions: SP3902, 96 h, read-out: MFC99.9; procedure, shortened: as §5
Candida albicans [15] = test: Fungicidal activity against Candida albicans SP3876 after 96 hrs; assay type: functional; conditions: SP3876, 96 h, read-out: MFC99.9; procedure, shortened: as §5
Candida albicans [16] = test: Fungicidal activity against Candida albicans isolated from alveolar fluid after 96 hrs; assay type: functional; conditions: read-out: MFC99.9; procedure, shortened: as §5
Candida albicans [17] = test: Fungicidal activity against fluconazole-resistant Candida albicans 56452 after 96 hrs; assay type: functional; conditions: Candida albicans, 56452, 96 h; read-out: MFC99.9; procedure, shortened: as §5
Candida albicans [18] = test: Fungicidal activity against fluconazole-resistant Candida albicans 56214 after 96 hrs; assay type: functional; conditions: Candida albicans, 56214, 96 h; read-out: MFC99.9; procedure, shortened: as §5
Candida albicans [19] = test: Fungicidal activity against Candida albicans 14936 after 96 hrs; assay type: functional; conditions: Candida albicans, 14936, 96 h; read-out: MFC99.9; procedure, shortened: as §5
Candida albicans [20] = test: Fungicidal activity against fluconazole-resistant Candida albicans 17546 after 96 hrs; assay type: functional; conditions: Candida albicans, 17546, 96 h; read-out: MFC99.9; procedure, shortened: as §5
Candida tropicalis [21] = test: Fungicidal activity against Candida tropicalis cgmcc 2.1975 after 96 hrs; assay type: functional; conditions: cgmcc 2.1975, 96 h, read-out: MFC99.9
Procedure, shortened: (§6)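 Wells from the 48 h, 28 °C RPMI 1640/MOPS microdilution plates were plated on YM agar and incubated a further 48 h at 28 °C. MFC is the lowest concentration killing at least 99.9% of cells. Run in triplicate with three biological replicates.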

Candida parapsilosis [22] = test: Fungicidal activity against Candida parapsilosis cgmcc 2.3989 after 96 hrs; assay type: functional; conditions: Lodderomyces parapsilosis, cgmcc 2.3989, 96 h; read-out: MFC99.9; procedure, shortened: as §6
Escherichia coli [23] = test: Antibacterial activity against Escherichia coli ATCC 25922 after 18 hrs in presence of KCl by broth dilution method; assay type: functional; conditions: ATCC 25922, 18 h
Escherichia coli [24] = test: Antibacterial activity against Escherichia coli ATCC 25922 after 18 hrs in presence of CaCl2 by broth dilution method; assay type: functional; conditions: ATCC 25922, 18 h
Escherichia coli [25] = test: Antibacterial activity against Escherichia coli ATCC 25922 after 18 hrs in presence of ZnCl2 by broth dilution method; assay type: functional; conditions: ATCC 25922, 18 h
Escherichia coli [26] = test: Antibacterial activity against Escherichia coli ATCC 25922 after 18 hrs in presence of FeCl3 by broth dilution method; assay type: functional; conditions: ATCC 25922, 18 h
Candida albicans [27] = test: Antifungal activity against Candida albicans cgmcc 2.2086 in presence of NaCl by broth dilution method; assay type: functional
Candida albicans [28] = test: Antifungal activity against Candida albicans cgmcc 2.2086 in presence of NH4Cl by broth dilution method; assay type: functional
Candida albicans [29] = test: Antifungal activity against Candida albicans cgmcc 2.2086 in presence of CaCl2 by broth dilution method; assay type: functional
Candida albicans [30] = test: Antifungal activity against Candida albicans cgmcc 2.2086 in presence of ZnCl2 by broth dilution method; assay type: functional

| Substance | viability at 24 h, up to 64 µM [1] [%] | MIC95 (Escherichia coli [2]) [µM] | MIC95 (Escherichia coli [3]) [µM] | MIC95 (Staphylococcus aureus [4]) [µM] | MBC (Salmonella typhimurium) [µM] | MBC [5] [µM] | MBC (Staphylococcus aureus [6]) [µM] | MIC95 (Candida albicans [7]) [µM] | MIC95 (Candida albicans [8]) [µM] | MIC95 (Candida albicans [9]) [µM] | MIC95 (Candida tropicalis [10]) [µM] | MIC95 (Pichia kudriavzevii) [µM] | MIC95 (Candida parapsilosis [11]) [µM] | MFC (Candida albicans [12]) [µM] | MFC (Candida albicans [13]) [µM] | MFC (Candida albicans [14]) [µM] | MFC (Candida albicans [15]) [µM] | MFC (Candida albicans [16]) [µM] | MFC (Candida albicans [17]) [µM] | MFC (Candida albicans [18]) [µM] | further results |
| --- | --- | --- | --- | --- | --- | --- | --- | --- | --- | --- | --- | --- | --- | --- | --- | --- | --- | --- | --- | --- | --- |
| H-RLLRRLRRLLR-NH2 | 70 to 80 | 4 | 4 | 4 | 16 | 32 | 16 | 8 | 8 | 8 | 2 | 4 | 8 | 8 | 4 | 8 | 8 | 16 | 8 | 16 | MFC (Candida albicans [19]): 8 µM; MFC (Candida albicans [20]): 16 µM; MFC (Candida tropicalis [21]): 4 µM; MFC (Candida parapsilosis [22]): 16 µM; MIC (Escherichia coli [23]): 4 µM; MIC (Escherichia coli [24]): 8 µM; MIC (Escherichia coli [25]): 8 µM; MIC (Escherichia coli [26]): 16 µM; MIC (Candida albicans [27]): 16 µM; MIC (Candida albicans [28]): 4 µM; MIC (Candida albicans [29]): 8 µM; MIC (Candida albicans [30]): 8 µM |
| H-RLRLLLRLR-NH2 | 70 to 80 | 4 | 4 | 8 | 8 | 8 | 8 | 8 | 8 | 4 | 2 | 8 | > 64 | 16 | 8 | 8 | 4 | 16 | 8 | 16 | MFC (Candida albicans [19]): 4 µM; MFC (Candida albicans [20]): 16 µM; MFC (Candida tropicalis [21]): 4 µM; MFC (Candida parapsilosis [22]): > 64 µM; MIC (Escherichia coli [23]): 4 µM; MIC (Escherichia coli [24]): 8 µM; MIC (Escherichia coli [25]): 8 µM; MIC (Escherichia coli [26]): 4 µM; MIC (Candida albicans [27]): 32 µM; MIC (Candida albicans [28]): 8 µM; MIC (Candida albicans [29]): 64 µM; MIC (Candida albicans [30]): 8 µM |
| H-RRFRFFFRFRR-NH2 | 70 to 80 | 4 | 4 | 4 | 8 | 4 | 8 | 4 | 4 | 4 | 1 | 2 | 16 | 8 | 2 | 4 | 4 | 8 | 4 | 8 | MFC (Candida albicans [19]): 4 µM; MFC (Candida albicans [20]): 2 µM; MFC (Candida tropicalis [21]): 2 µM; MFC (Candida parapsilosis [22]): 32 µM; MIC (Escherichia coli [23]): 4 µM; MIC (Escherichia coli [24]): 4 µM; MIC (Escherichia coli [25]): 2 µM; MIC (Escherichia coli [26]): 4 µM; MIC (Candida albicans [27]): 16 µM; MIC (Candida albicans [28]): 4 µM; MIC (Candida albicans [29]): 16 µM; MIC (Candida albicans [30]): 4 µM |
